ChEMBL document CHEMBL2390901, “Synthesis and biological evaluation of N-(4-hydroxy-3-mercaptonaphthalen-1-yl)amides as inhibitors of angiogenesis and tumor growth” (Eur J Med Chem, 2013)
Activity calls are given as the source filed them. No cut-off for these calls is given here.

Each compound was assayed on HCT-116 (assay: Antiproliferative activity against human HCT116 cells after 48 hrs by MTT assay). Conditions: HCT-116, 48 h.
Type: functional, cell-based
Summary of the method: (§1)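 Cells kept in RPMI 1640 with 10 % FBS at 37 °C, 5 % CO2. Seeded 5,000/well, allowed 4 h, then exposed to serial dilutions for 48 h. MTT added for the last 4 h; formazan dissolved in DMSO, absorbance at 570 nm.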

COc1cccc(C(=O)Nc2cc(Sc3ncn[nH]3)c(O)c3ccccc23)c1 and O=C(Nc1cc(Sc2ncn[nH]2)c(O)c2ccccc12)c1cccc(Cl)c1 cannot be ordered by IC50: > 100 µM for the first, > 100 µM for the second.

Compared with O=C(Nc1cc(Sc2nncs2)c(O)c2ccccc12)c1ccc(Cl)cc1, O=C(Nc1cc(Sc2ncn[nH]2)c(O)c2ccccc12)c1ccc(Cl)cc1 is lower in IC50: > 100 µM for the first, 43.3 µM for the second. The second is the more potent here.

O=C(/C=C/c1ccccc1)Nc1cc(Sc2ncn[nH]2)c(O)c2ccccc12 and O=C(/C=C/c1ccc(Cl)cc1)Nc1cc(Sc2ncn[nH]2)c(O)c2ccccc12 cannot be ordered by IC50: > 100 µM for the first, > 100 µM for the second.

Compared with O=C(Nc1cc(Sc2ncn[nH]2)c(O)c2ccccc12)c1cccc([N+](=O)[O-])c1, O=C(Nc1cc(Sc2ncnc3nc[nH]c23)c(O)c2ccccc12)c1ccc([N+](=O)[O-])cc1 is higher in IC50: 70.2 µM for the first, > 100 µM for the second. The first is the more potent here.

First: O=C(Nc1cc(Sc2ncnc3nc[nH]c23)c(O)c2ccccc12)c1ccccc1[N+](=O)[O-]
Second: CNC(=O)c1cc(Oc2ccc(NC(=O)Nc3ccc(Cl)c(C(F)(F)F)c3)cc2)ccn1 [SORAFENIB]
The IC50 of the first is 3.9-fold higher: 31.7 µM for the first, 8.08 µM for the second. The second is the more potent here.

These compounds were tested on MDA-MB-231 (assay: Antiproliferative activity against human MDA-MB-231 cells after 48 hrs by MTT assay). Conditions: MDA-MB-231, 48 h.
Type: functional, cell-based
Summary of the method: as §1

COc1cccc(C(=O)Nc2cc(Sc3ncn[nH]3)c(O)c3ccccc23)c1 and O=C(Nc1cc(Sc2ncn[nH]2)c(O)c2ccccc12)c1cccc(Cl)c1 cannot be ordered by IC50: > 100 µM for the first, > 100 µM for the second.

First: O=C(Nc1cc(Sc2nncs2)c(O)c2ccccc12)c1ccc(Cl)cc1
Second: O=C(Nc1cc(Sc2ncn[nH]2)c(O)c2ccccc12)c1ccc(Cl)cc1
The IC50 of the first is higher: > 100 µM for the first, 25.7 µM for the second.

O=C(/C=C/c1ccccc1)Nc1cc(Sc2ncn[nH]2)c(O)c2ccccc12 and O=C(/C=C/c1ccc(Cl)cc1)Nc1cc(Sc2ncn[nH]2)c(O)c2ccccc12 cannot be ordered by IC50: > 100 µM for the first, > 100 µM for the second.

First: O=C(Nc1cc(Sc2ncn[nH]2)c(O)c2ccccc12)c1cccc([N+](=O)[O-])c1
Second: O=C(Nc1cc(Sc2ncnc3nc[nH]c23)c(O)c2ccccc12)c1ccc([N+](=O)[O-])cc1
The IC50 of the first is lower: 48 µM for the first, > 100 µM for the second.

Compared with O=C(Nc1cc(Sc2ncnc3nc[nH]c23)c(O)c2ccccc12)c1ccccc1[N+](=O)[O-], CNC(=O)c1cc(Oc2ccc(NC(=O)Nc3ccc(Cl)c(C(F)(F)F)c3)cc2)ccn1 [SORAFENIB] is 3.7-fold lower in IC50: 54.2 µM for the first, 14.6 µM for the second.

Each compound was assayed on HUVEC (assay: Antiangiogenic activity in HUVEC assessed as inhibition of tube formation at 50 uM after 6 hrs by matrigel assay). Conditions: Homo sapiens.
Type: functional
Summary of the method: (§2)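 HUVECs seeded at 40,000 cells/well on Matrigel (gelled 30 min, 37 °C) in M199 with 5 % FBS plus compound or vehicle (0.5 % DMSO); 6 h at 37 °C, 5 % CO2. Tubes photographed by phase-contrast (×200); tube area measured as pixels and compared with vehicle. Mean ± SD of three independent experiments.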

First: O=C(Nc1cc(Sc2nncs2)c(O)c2ccccc12)c1ccc(Cl)cc1
Second: O=C(Nc1cc(Sc2ncn[nH]2)c(O)c2ccccc12)c1ccc(Cl)cc1
The inhibition at 50 µM of the first is higher: > 80% for the first, 65% for the second.

O=C(/C=C/c1ccccc1)Nc1cc(Sc2ncn[nH]2)c(O)c2ccccc12 and O=C(Nc1cc(Sc2ncn[nH]2)c(O)c2ccccc12)c1cccc(Cl)c1 cannot be ordered by inhibition at 50 µM: > 80% for the first, > 80% for the second.

For O=C(Nc1cc(Sc2ncnc3nc[nH]c23)c(O)c2ccccc12)c1ccccc1[N+](=O)[O-], the inhibition at 50 µM was > 80%.

Each compound was assayed on K562 (assay: Antiproliferative activity against human K562 cells after 48 hrs by MTT assay). Conditions: K562, 48 h.
Type: functional, cell-based
Summary of the method: as §1

Compared with O=C(Nc1cc(Sc2ncnc3nc[nH]c23)c(O)c2ccccc12)c1ccccc1[N+](=O)[O-], O=C(Nc1cc(Sc2ncn[nH]2)c(O)c2ccccc12)c1ccc(Cl)cc1 is 2-fold lower in IC50: 37.2 µM for the first, 18.8 µM for the second. The second is the more potent here.

CNC(=O)c1cc(Oc2ccc(NC(=O)Nc3ccc(Cl)c(C(F)(F)F)c3)cc2)ccn1 [SORAFENIB] showed an IC50 of 13.8 µM.

Each compound was assayed on Aorta (assay: Antiangiogenic activity in Sprague-Dawley rat aortic rings assessed as inhibition of microvessel outgrowth at 1 uM after 6 days by matrigel assay). Conditions: 144 h.
Type: functional
Summary of the method: (§3)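 Aortas from 8–10-week-old male Sprague Dawley rats cleaned of fibroadipose tissue, cut into 1-mm rings, embedded between two Matrigel layers. Compound or vehicle (0.5 % DMSO) added every other day for 6 days; imaged day 7 (×200). Sprouting area quantified as pixels versus vehicle; mean ± SD, three independent experiments.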

O=C(Nc1cc(Sc2ncnc3nc[nH]c23)c(O)c2ccccc12)c1ccccc1[N+](=O)[O-] was tested, and the inhibition at 1 µM was > 70%.

The compounds below were run on MCF7 (assay: Antiproliferative activity against human MCF7 cells after 48 hrs by MTT assay). Conditions: MCF7, 48 h.
Type: functional, cell-based
Summary of the method: as §1

O=C(Nc1cc(Sc2ncnc3nc[nH]c23)c(O)c2ccccc12)c1ccccc1[N+](=O)[O-] and O=C(Nc1cc(Sc2ncn[nH]2)c(O)c2ccccc12)c1ccc(Cl)cc1 cannot be ordered by IC50: > 100 µM for the first, > 100 µM for the second.

In the case of CNC(=O)c1cc(Oc2ccc(NC(=O)Nc3ccc(Cl)c(C(F)(F)F)c3)cc2)ccn1 [SORAFENIB], the IC50 is reported as 7.33 µM.

The compounds below were run on A549 (assay: Antiproliferative activity against human A549 cells after 48 hrs by MTT assay). Conditions: A549, 48 h.
Type: functional, cell-based
Summary of the method: as §1

Compared with O=C(Nc1cc(Sc2ncnc3nc[nH]c23)c(O)c2ccccc12)c1ccccc1[N+](=O)[O-], O=C(Nc1cc(Sc2ncn[nH]2)c(O)c2ccccc12)c1ccc(Cl)cc1 is lower in IC50: > 100 µM for the first, 41.9 µM for the second. The second is the more potent here.

Work on CNC(=O)c1cc(Oc2ccc(NC(=O)Nc3ccc(Cl)c(C(F)(F)F)c3)cc2)ccn1 [SORAFENIB] yielded an IC50 of 12.5 µM.

Each compound was assayed on HUVEC (assay: Antiangiogenic activity in HUVEC assessed as inhibition of tube formation at 10 uM after 6 hrs by matrigel assay). Conditions: Homo sapiens.
Type: functional
Summary of the method: as §2

O=C(Nc1cc(Sc2ncn[nH]2)c(O)c2ccccc12)c1ccc(Cl)cc1 was tested, and the inhibition was “Active”.

Each compound was assayed against ALK tyrosine kinase receptor (Homo sapiens) (UniProt Q9UM73) (assay: Inhibition of ALK (unknown origin) at 10 uM after 30 mins by fluorescence assay). Conditions: not given.
Summary of the method: (§4)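 Single 10 μM test. Enzyme preincubated with compound in Hepes/Tris pH 7.4, EGTA/Tris, MgCl2, DTT, 0.008 % Tween 20. Substrate peptide and ATP added; 30 min at room temperature. Stopped with EDTA; europium-labelled anti-phospho PT66 antibody added, TR-FRET read after 60 min. Percent inhibition versus control enzyme activity; no-enzyme basal control; duplicate.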

Chain of ALK tyrosine kinase receptor (Homo sapiens) (Q9UM73 19-1620 limits assumed): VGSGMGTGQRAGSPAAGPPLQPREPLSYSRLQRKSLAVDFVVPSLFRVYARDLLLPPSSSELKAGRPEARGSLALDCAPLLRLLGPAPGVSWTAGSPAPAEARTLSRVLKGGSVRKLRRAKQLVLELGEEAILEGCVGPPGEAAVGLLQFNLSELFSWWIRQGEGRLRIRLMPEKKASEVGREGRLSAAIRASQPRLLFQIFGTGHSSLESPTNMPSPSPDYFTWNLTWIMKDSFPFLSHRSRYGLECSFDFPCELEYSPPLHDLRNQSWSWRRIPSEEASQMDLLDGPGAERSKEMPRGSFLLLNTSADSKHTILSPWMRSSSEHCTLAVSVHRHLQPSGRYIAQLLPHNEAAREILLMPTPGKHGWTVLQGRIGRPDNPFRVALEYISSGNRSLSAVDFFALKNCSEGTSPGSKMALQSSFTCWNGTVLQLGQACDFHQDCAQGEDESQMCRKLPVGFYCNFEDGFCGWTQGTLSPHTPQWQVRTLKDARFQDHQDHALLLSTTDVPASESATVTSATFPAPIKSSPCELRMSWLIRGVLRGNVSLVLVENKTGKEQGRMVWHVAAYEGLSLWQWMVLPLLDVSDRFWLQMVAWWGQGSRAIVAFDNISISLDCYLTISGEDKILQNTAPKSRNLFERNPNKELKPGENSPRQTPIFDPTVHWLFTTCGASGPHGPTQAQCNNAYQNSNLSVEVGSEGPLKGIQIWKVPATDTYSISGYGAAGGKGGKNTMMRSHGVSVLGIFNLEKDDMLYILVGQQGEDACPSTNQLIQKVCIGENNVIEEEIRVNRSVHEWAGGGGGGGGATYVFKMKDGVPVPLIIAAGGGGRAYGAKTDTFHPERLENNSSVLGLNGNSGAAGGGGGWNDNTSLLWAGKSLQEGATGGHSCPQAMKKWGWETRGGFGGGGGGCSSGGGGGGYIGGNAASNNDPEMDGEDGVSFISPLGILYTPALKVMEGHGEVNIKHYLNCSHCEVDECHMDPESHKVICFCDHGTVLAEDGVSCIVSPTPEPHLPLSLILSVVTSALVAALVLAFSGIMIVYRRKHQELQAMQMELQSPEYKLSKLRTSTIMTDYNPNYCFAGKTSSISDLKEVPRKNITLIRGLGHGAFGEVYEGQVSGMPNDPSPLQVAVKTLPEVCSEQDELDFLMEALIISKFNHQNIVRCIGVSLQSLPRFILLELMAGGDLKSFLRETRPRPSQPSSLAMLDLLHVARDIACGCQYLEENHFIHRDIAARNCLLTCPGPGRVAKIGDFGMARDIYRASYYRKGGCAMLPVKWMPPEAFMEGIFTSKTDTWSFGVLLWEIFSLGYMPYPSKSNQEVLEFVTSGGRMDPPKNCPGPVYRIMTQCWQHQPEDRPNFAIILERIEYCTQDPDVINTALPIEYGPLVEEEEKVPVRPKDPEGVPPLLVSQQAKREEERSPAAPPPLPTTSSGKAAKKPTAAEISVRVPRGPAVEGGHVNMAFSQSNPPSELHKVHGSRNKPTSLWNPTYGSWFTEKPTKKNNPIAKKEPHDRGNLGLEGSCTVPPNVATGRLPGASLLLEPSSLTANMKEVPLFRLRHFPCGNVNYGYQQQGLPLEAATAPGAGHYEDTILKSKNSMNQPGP

In the case of COc1cccc(C(=O)Nc2cc(Sc3ncn[nH]3)c(O)c3ccccc23)c1, the inhibition is reported as “inactive”.
O=C(/C=C/c1ccccc1)Nc1cc(Sc2ncn[nH]2)c(O)c2ccccc12 was tested, and the inhibition was “inactive”.
O=C(Nc1cc(Sc2ncn[nH]2)c(O)c2ccccc12)c1cccc([N+](=O)[O-])c1 was tested, and the inhibition was “inactive”.
O=C(Nc1cc(Sc2ncnc3nc[nH]c23)c(O)c2ccccc12)c1ccccc1[N+](=O)[O-] was tested, and the inhibition was “inactive”.
O=C(Nc1cc(Sc2ncn[nH]2)c(O)c2ccccc12)c1ccc(Cl)cc1 was tested, and the inhibition was “inactive”.
O=C(Nc1cc(Sc2ncn[nH]2)c(O)c2ccccc12)c1cccc(Cl)c1 was tested, and the inhibition was “inactive”.

Compared with O=C(Nc1cc(Sc2nncs2)c(O)c2ccccc12)c1ccc(Cl)cc1, O=C(/C=C/c1ccc(Cl)cc1)Nc1cc(Sc2ncn[nH]2)c(O)c2ccccc12 is lower in inhibition: 4.2% for the first, 0.7% for the second.

With CN[C@@H]1C[C@H]2O[C@@](C)([C@@H]1OC)n1c3ccccc3c3c4c(c5c6ccccc6n2c5c31)C(=O)NC4 the inhibition was 97.9%.

The compounds below were run against RAC-alpha serine/threonine-protein kinase (Homo sapiens) (UniProt P31749) (assay: Inhibition of AKT1 (unknown origin) at 10 uM after 30 mins by fluorescence assay). Conditions: not given.
Summary of the method: as §4

Chain of RAC-alpha serine/threonine-protein kinase (Homo sapiens) (P31749 whole entry): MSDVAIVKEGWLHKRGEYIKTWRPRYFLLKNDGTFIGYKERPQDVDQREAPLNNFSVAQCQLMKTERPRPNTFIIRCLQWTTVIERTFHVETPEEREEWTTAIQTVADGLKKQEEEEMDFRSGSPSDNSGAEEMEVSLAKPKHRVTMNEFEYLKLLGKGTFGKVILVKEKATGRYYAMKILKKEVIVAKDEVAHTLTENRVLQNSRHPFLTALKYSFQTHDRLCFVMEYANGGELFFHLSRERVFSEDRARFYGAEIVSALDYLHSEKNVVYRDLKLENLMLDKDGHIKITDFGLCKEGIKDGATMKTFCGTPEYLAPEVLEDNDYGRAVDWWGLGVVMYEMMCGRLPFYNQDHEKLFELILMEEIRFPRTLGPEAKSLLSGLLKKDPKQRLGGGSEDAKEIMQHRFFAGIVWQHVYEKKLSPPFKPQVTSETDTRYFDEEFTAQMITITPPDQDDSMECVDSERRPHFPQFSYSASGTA

Going from COc1cccc(C(=O)Nc2cc(Sc3ncn[nH]3)c(O)c3ccccc23)c1 to O=C(Nc1cc(Sc2ncn[nH]2)c(O)c2ccccc12)c1cccc(Cl)c1, the inhibition rises from 19.4% to 46%.

Compared with O=C(Nc1cc(Sc2nncs2)c(O)c2ccccc12)c1ccc(Cl)cc1, O=C(Nc1cc(Sc2ncn[nH]2)c(O)c2ccccc12)c1ccc(Cl)cc1 is higher in inhibition: 7.5% for the first, 50.1% for the second.

First: O=C(/C=C/c1ccccc1)Nc1cc(Sc2ncn[nH]2)c(O)c2ccccc12
Second: O=C(/C=C/c1ccc(Cl)cc1)Nc1cc(Sc2ncn[nH]2)c(O)c2ccccc12
The inhibition of the first is lower: 26.1% for the first, 31.8% for the second.

Going from O=C(Nc1cc(Sc2ncn[nH]2)c(O)c2ccccc12)c1cccc([N+](=O)[O-])c1 to O=C(Nc1cc(Sc2ncnc3nc[nH]c23)c(O)c2ccccc12)c1ccccc1[N+](=O)[O-], the inhibition rises from 29.3% to 50.7%.

The compounds below were run on Aorta (assay: Antiangiogenic activity in Sprague-Dawley rat aortic rings assessed as reduction of microvessel outgrowth after 6 days by matrigel assay). Conditions: not given.
Type: functional, tissue-based
Summary of the method: as §3

O=C(Nc1cc(Sc2ncnc3nc[nH]c23)c(O)c2ccccc12)c1ccccc1[N+](=O)[O-] was tested, and the Activity was “Dose-dependent effect”.

Each compound was assayed on HUVEC (assay: Antiproliferative activity against human HUVEC cells after 48 hrs by MTT assay). Conditions: not given.
Type: functional, cell-based
Summary of the method: as §1

Compared with O=C(Nc1cc(Sc2ncn[nH]2)c(O)c2ccccc12)c1ccc(Cl)cc1, CNC(=O)c1cc(Oc2ccc(NC(=O)Nc3ccc(Cl)c(C(F)(F)F)c3)cc2)ccn1 [SORAFENIB] is lower in IC50: > 100 µM for the first, 6.42 µM for the second.

Each compound was assayed on Aorta (assay: Antiangiogenic activity in Sprague-Dawley rat aortic rings assessed as inhibition of microvessel outgrowth at 50 uM after 6 days by matrigel assay). Conditions: not given.
Type: functional
Summary of the method: as §3

In the case of COc1cccc(C(=O)Nc2cc(Sc3ncn[nH]3)c(O)c3ccccc23)c1, the inhibition is reported as “Active”.
In the case of O=C(Nc1cc(Sc2nncs2)c(O)c2ccccc12)c1ccc(Cl)cc1, the inhibition is reported as “Active”.
O=C(/C=C/c1ccccc1)Nc1cc(Sc2ncn[nH]2)c(O)c2ccccc12 was tested, and the inhibition was “Active”.
With O=C(Nc1cc(Sc2ncn[nH]2)c(O)c2ccccc12)c1cccc([N+](=O)[O-])c1 the inhibition was “Active”.
With O=C(Nc1cc(Sc2ncnc3nc[nH]c23)c(O)c2ccccc12)c1ccc([N+](=O)[O-])cc1 the inhibition was “Active”.
In the case of O=C(/C=C/c1ccc(Cl)cc1)Nc1cc(Sc2ncn[nH]2)c(O)c2ccccc12, the inhibition is reported as “Active”.
With O=C(Nc1cc(Sc2ncn[nH]2)c(O)c2ccccc12)c1ccc(Cl)cc1 the inhibition was “inactive”.
For O=C(Nc1cc(Sc2ncn[nH]2)c(O)c2ccccc12)c1cccc(Cl)c1, the inhibition was “Active”.

Same assay, conditions: 144 h

Compound O=C(Nc1cc(Sc2ncnc3nc[nH]c23)c(O)c2ccccc12)c1ccccc1[N+](=O)[O-] has an inhibition at 50 µM of 96%.

What follows are compounds tested on PC-3 (assay: Antiproliferative activity against human PC3 cells after 48 hrs by MTT assay). Conditions: PC-3, 48 h.
Type: functional, cell-based
Summary of the method: as §1

Going from COc1cccc(C(=O)Nc2cc(Sc3ncn[nH]3)c(O)c3ccccc23)c1 to O=C(Nc1cc(Sc2ncn[nH]2)c(O)c2ccccc12)c1cccc(Cl)c1, the IC50 rises from 42.1 µM to 85.6 µM (2-fold). The first is the more potent here.

Going from O=C(Nc1cc(Sc2nncs2)c(O)c2ccccc12)c1ccc(Cl)cc1 to O=C(Nc1cc(Sc2ncn[nH]2)c(O)c2ccccc12)c1ccc(Cl)cc1, the IC50 falls from > 100 µM to 5.52 µM. The second is the more potent here.

O=C(/C=C/c1ccccc1)Nc1cc(Sc2ncn[nH]2)c(O)c2ccccc12 and O=C(/C=C/c1ccc(Cl)cc1)Nc1cc(Sc2ncn[nH]2)c(O)c2ccccc12 cannot be ordered by IC50: > 100 µM for the first, > 100 µM for the second.

Going from O=C(Nc1cc(Sc2ncn[nH]2)c(O)c2ccccc12)c1cccc([N+](=O)[O-])c1 to O=C(Nc1cc(Sc2ncnc3nc[nH]c23)c(O)c2ccccc12)c1ccc([N+](=O)[O-])cc1, the IC50 rises from 26.9 µM to > 100 µM. The first is the more potent here.

Going from O=C(Nc1cc(Sc2ncnc3nc[nH]c23)c(O)c2ccccc12)c1ccccc1[N+](=O)[O-] to CNC(=O)c1cc(Oc2ccc(NC(=O)Nc3ccc(Cl)c(C(F)(F)F)c3)cc2)ccn1 [SORAFENIB], the IC50 falls from > 100 µM to 24.2 µM.
